ChEMBL document CHEMBL5325428 (Eur J Med Chem, 2023)

How the values were obtained:
SARS-CoV-2 = assay: Antiviral activity against SARS-CoV-2 Wuhan-HU-1 infected in HEK293T cells assessed as inhibition of viral replication incubated for 30 hrs by luciferase reporter gene assay; type: functional, organism-based; conditions: Severe acute respiratory syndrome coronavirus 2, Wuhan-HU-1, HEK-293T
Outline: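 This is a non-infectious Wuhan-Hu-1 replicon system, not infectious virus. Replicon RNA was electroporated into 293T cells, which were then incubated for 30 h with compound at 2, 0.5, 0.1 and 0.02 µM or with 0.1% DMSO. Read-out was luciferase activity. Values are mean ± SD.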

[1] = Cytotoxicity against human HEK293T cells assessed as reduction in cell viability incubated for 72 hrs by CytoTox 96 nonradioactive assay; type: toxicity, cell-based, HEK-293T
[2] = Inhibition of MERS-CoV 3CLpro using FAM-SAVLQ as substrate preincubated with enzyme for 1 hr followed by susbtrate addition and measured after 1 hr by FRET assay; design: species or system Middle East respiratory syndrome-related coronavirus
[3] = molecular target: Replicase polyprotein 1ab (Severe acute respiratory syndrome coronavirus 2, UniProt P0DTD1); assay: Inhibition of N-terminal His6-tagged full length SARS-CoV-2 3CLpro using FAM-SAVLQ as substrate preincubated with enzyme for 1 hr followed by susbtrate addition and measured after 1 hr by FRET assay
chymotrypsin = chymotrypsin (Homo sapiens, UniProt P17538+P40313+Q6GPI1+Q99895); assay: Inhibition of human chymotrypsin; type: toxicity
Outline: (§1)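 Commercial purified human proteases were assayed following the manufacturers' procedures. IC50 values are mean ± SD.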

Prothrombin = Prothrombin (Homo sapiens, UniProt P00734); assay: Inhibition of human thrombin; type: toxicity; outline: as §1
Neutrophil elastase = molecular target: T1, Neutrophil elastase (Homo sapiens, UniProt P08246); assay: Inhibition of human neutrophil elastase; type: toxicity; outline: as §1
T1 sequence (P08246 whole entry): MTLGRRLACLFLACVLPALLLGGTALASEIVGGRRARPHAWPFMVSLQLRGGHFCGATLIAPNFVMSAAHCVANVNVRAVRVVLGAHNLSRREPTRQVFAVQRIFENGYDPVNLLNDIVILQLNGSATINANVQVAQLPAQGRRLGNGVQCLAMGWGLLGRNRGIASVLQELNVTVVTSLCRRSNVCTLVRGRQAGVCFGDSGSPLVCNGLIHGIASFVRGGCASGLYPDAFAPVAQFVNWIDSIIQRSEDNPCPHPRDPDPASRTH

Procathepsin L = Procathepsin L (Homo sapiens, UniProt P07711); assay: Inhibition of human Cathepsin L; type: toxicity; outline: as §1
Procathepsin L, sequence (P07711 whole entry): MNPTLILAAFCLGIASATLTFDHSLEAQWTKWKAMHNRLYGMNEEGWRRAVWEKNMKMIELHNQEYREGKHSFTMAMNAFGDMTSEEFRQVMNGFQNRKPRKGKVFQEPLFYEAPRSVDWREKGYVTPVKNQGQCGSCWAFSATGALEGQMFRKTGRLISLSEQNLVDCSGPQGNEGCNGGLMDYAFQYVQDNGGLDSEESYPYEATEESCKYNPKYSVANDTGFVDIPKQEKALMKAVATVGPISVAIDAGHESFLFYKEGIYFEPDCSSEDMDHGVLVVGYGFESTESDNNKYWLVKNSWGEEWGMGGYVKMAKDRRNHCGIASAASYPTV

[4] = tested on: Feline infectious peritonitis virus; assay: Antiviral activity against FIPV 1146 infected in CRFK cells assessed as inhibition of viral replication incubated for upto 168 hrs by TCID50 method; type: functional, organism-based; conditions: Alphacoronavirus 1, 1146, CRFK
Outline: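 Crandell-Rees feline kidney cells infected with FIPV-1146; test compounds added to the medium at various concentrations. EC50 was fitted from the dose-dependent inhibition curve with a variable slope. Values are mean ± SD.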

Cathepsin D = Cathepsin D (Homo sapiens, UniProt P07339); assay: Inhibition of human Cathepsin D; type: toxicity; outline: as §1
Cathepsin D, sequence (P07339 65-162 limits assumed): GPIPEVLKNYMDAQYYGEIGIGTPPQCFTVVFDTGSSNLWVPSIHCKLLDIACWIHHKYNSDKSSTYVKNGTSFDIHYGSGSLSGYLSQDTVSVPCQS
Cathepsin D, sequence (P07339 169-412 limits assumed): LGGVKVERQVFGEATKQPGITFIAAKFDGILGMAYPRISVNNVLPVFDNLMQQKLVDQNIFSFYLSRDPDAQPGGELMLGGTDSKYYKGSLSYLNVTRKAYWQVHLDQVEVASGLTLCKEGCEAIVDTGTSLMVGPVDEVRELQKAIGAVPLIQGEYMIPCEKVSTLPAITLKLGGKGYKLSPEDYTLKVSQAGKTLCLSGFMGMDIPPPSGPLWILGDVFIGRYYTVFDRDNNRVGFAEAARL

Cathepsin G = molecular target: T2, Cathepsin G (Homo sapiens, UniProt P08311); assay: Inhibition of human Cathepsin G; type: toxicity; outline: as §1
T2 sequence (P08311 whole entry): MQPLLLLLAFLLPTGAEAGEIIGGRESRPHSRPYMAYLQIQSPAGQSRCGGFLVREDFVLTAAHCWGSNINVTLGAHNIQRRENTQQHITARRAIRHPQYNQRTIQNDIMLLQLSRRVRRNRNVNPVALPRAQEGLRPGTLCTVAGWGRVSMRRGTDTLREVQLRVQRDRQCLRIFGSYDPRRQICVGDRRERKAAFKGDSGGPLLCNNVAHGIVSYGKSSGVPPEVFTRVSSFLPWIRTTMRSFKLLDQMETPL

Cathepsin B = Cathepsin B (Homo sapiens, UniProt P07858); assay: Inhibition of human Cathepsin B; type: toxicity; outline: as §1
[5] = Safety index, ratio of CC50 for cytotoxicity against human HEK293T cells to EC50 for antiviral activity against SARS-CoV-2 Wuhan-HU-1 infected in HEK293T cells; type: toxicity, cell-based; conditions: read-out: Ratio CC50/EC50
Outline: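 In vitro safety index was calculated as the 293T CC50 divided by the SARS-CoV-2 replicon EC50.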

SMILES	EC50 (SARS-CoV-2) [nM]	CC50 at 72 h [1] [nM]	IC50 [2] [nM]	IC50 [3] [nM]	further results
CC(C)C[C@H](NC(=O)OCc1ccccc1)C(=O)N[C@@H](C[C@@H]1CCNC1=O)C(O)S(=O)(=O)O (stereo partly drawn)	27	–	–	–	–
CC(C)C[C@H](NC(=O)OCc1ccccc1)C(=O)N[C@H](C=O)C[C@@H]1CCNC1=O	31	[…]	280	–	–
CC(C)C[C@H](NC(=O)OCC(C)(C)Sc1ccc(F)cc1)C(=O)N[C@H](C=O)C[C@@H]1CCNC1=O	–	> 50000	190	170	–
CC(C)C[C@H](NC(=O)OCC(C)(C)Oc1ccc(F)cc1)C(=O)N[C@H](C=O)C[C@@H]1CCNC1=O	–	> 50000	–	220	IC50 (chymotrypsin): > 50000 nM; IC50 (Prothrombin): > 50000 nM; IC50 (Neutrophil elastase): > 50000 nM; IC50 (Procathepsin L): 30 nM; EC50 [4]: 70 nM; IC50 (Cathepsin D): > 50000 nM; IC50 (Cathepsin G): > 50000 nM; IC50 (Cathepsin B): 1900 nM
CC(C)C[C@H](NC(=O)OCC(C)(C)Oc1ccc(F)cc1)C(=O)N[C@@H](C[C@@H]1CCNC1=O)C(O)S(=O)(=O)O (stereo partly drawn)	–	> 50000	40	230	–
CC(C)C[C@H](NC(=O)OCC(C)(C)Sc1nc2ccccc2[nH]1)C(=O)N[C@H](C=O)C[C@@H]1CCNC1=O	–	> 50000	120	300	–
[2H]C([2H])(OC(=O)N[C@@H](CC(C)C)C(=O)N[C@@H](C[C@@H]1CCNC1=O)C(O)S(=O)(=O)[O-])C(C)(C)Oc1ccc(Cl)cc1.[Na+] (stereo partly drawn)	12	> 50000	20	170	selectivity ratio [5]: 3330
CC(C)C[C@H](NC(=O)OCC(C)(C)Sc1cccc(Cl)c1)C(=O)N[C@@H](C[C@@H]1CCNC1=O)C(O)S(=O)(=O)O (stereo partly drawn)	11	> 50000	100	170	selectivity ratio [5]: 3330
CC(C)C[C@H](NC(=O)OCC(C)(C)Sc1ccccc1)C(=O)N[C@H](C#N)C[C@@H]1CCNC1=O	60	> 50000	410	490	IC50 (chymotrypsin): > 50000 nM; IC50 (Prothrombin): > 50000 nM; IC50 (Neutrophil elastase): > 50000 nM; IC50 (Procathepsin L): 30 nM; EC50 [4]: 1320 nM; IC50 (Cathepsin D): > 50000 nM; IC50 (Cathepsin G): > 50000 nM; IC50 (Cathepsin B): 2600 nM
CC(C)C[C@H](NC(=O)OCC(C)(C)Sc1ccccc1)C(=O)N[C@@H](C[C@@H]1CCNC1=O)C(O)(C(=O)NC1CC1)S(=O)(=O)O (stereo partly drawn)	70	> 50000	180	450	–
CC(C)C[C@H](NC(=O)OCC(C)(C)Sc1cccc(F)c1)C(=O)N[C@H](C=O)C[C@@H]1CCNC1=O	9	> 50000	100	140	selectivity ratio [5]: 3330
CC(C)C[C@H](NC(=O)OCC(C)(C)Oc1ccc(Cl)cc1)C(=O)N[C@H](C=O)C[C@@H]1CCNC1=O	–	> 50000	20	460	–
CC(C)C[C@H](NC(=O)OCC(C)(C)Oc1ccccc1)C(=O)N[C@@H](C[C@@H]1CCNC1=O)C(O)S(=O)(=O)O (stereo partly drawn)	–	> 50000	20	240	–
CC(C)C[C@H](NC(=O)OCC(C)(C)Sc1ccccc1)C(=O)N[C@@H](C[C@@H]1CCNC1=O)C(O)S(=O)(=O)O (stereo partly drawn)	10	> 50000	–	90	selectivity ratio [5]: 3330
CC(C)C[C@H](NC(=O)OCC(C)(C)Oc1cccc(F)c1)C(=O)N[C@H](C=O)C[C@@H]1CCNC1=O	–	> 50000	50	200	–
CC(C)C[C@H](NC(=O)OCC(C)(C)Oc1cccc(F)c1)C(=O)N[C@@H](C[C@@H]1CCNC1=O)C(O)S(=O)(=O)O (stereo partly drawn)	–	> 50000	40	120	–
[2H]C([2H])(OC(=O)N[C@@H](CC(C)C)C(=O)N[C@@H](C[C@@H]1CCNC1=O)C(O)S(=O)(=O)[O-])C(C)(C)Oc1cccc(Cl)c1.[Na+] (stereo partly drawn)	–	> 50000	70	280	–
